Activity calls are given as the source filed them. No cut-off for these calls is given here. Residues, ends and D or L forms follow the SMILES beside them. *: point of attachment. Phenylacetyl(4-F) = O=C(Cc1ccc(F)cc1)*; NBn2 = c1ccc(CN(Cc2ccccc2)*)cc1; X2 = CN(C)C(=NCC(=O)*)N(C)C; NHBn = c1ccc(CN*)cc1
What was measured:
Format in all cases: functional, cell-based
[1] = target: T1, Pyroglutamylated RF-amide peptide receptor (Homo sapiens) (UniProt Q96P65); test: Antagonist activity at DYKDDDDK-flagged human GPR103 receptor expressed in CHO-K1 cells co-expressing G-protein alpha16 assessed as inhibition of 26RFa-induced calcium mobilization after 2 mins by fluorometric analysis
T1 sequence (whole entry): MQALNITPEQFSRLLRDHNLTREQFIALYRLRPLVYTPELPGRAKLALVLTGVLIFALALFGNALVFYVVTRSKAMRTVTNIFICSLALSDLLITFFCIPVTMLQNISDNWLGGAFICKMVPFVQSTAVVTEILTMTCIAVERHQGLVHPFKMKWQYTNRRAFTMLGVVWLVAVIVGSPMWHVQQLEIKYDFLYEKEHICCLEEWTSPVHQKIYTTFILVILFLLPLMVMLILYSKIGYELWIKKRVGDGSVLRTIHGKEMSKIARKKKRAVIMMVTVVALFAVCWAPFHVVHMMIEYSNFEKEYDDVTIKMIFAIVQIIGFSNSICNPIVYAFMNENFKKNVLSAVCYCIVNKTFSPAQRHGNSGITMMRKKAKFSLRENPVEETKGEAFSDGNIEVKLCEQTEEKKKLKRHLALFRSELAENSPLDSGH
Method in brief: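 Same Gα16/flag-hGPR103 CHO-K1 cells, Fluo-4AM loading and HBSS/probenecid/HEPES buffer. Triplicates; IC50 reported as mean ± SEM of at least three experiments.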

[2] = target: T1, Pyroglutamylated RF-amide peptide receptor (Homo sapiens); test: Agonist activity at DYKDDDDK-flagged human GPR103 receptor expressed in CHO-K1 cells co-expressing G-protein alpha16 assessed as stimulation of calcium mobilization at 10' -12 to 10^-5 M after 2 mins by fluorometric analysis
Method in brief: (§1)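 CHO-K1 cells stably expressing Gα16 and C-terminally flag-tagged human GPR103 (Geneticin-selected), plated at 40 000 cells/well 24 h before assay. Loaded with 2 μM Fluo-4AM for 1 h, washed, then 30 min in HBSS with 2.5 mM probenecid and 5 mM HEPES. Peptides added at 10^-12 to 10^-5 M final and fluorescence read for 2 min. Triplicates; EC50 from sigmoidal variable-slope fit, at least three experiments.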

[3] = target: T2, Pyroglutamylated RF-amide peptide receptor (Homo sapiens, UniProt Q96P65); test: Agonist activity at DYKDDDDK-flagged human GPR103 receptor expressed in CHO-K1 cells co-expressing G-protein alpha16 assessed as stimulation of calcium mobilization after 2 mins by fluorometric analysis; method in brief: as §1
T2 sequence (Q96P65 whole entry): T1 sequence (whole entry)

| Structure (SMILES) | inhibition [1] | Activity [2] | EC50 [3] [µM] |
| --- | --- | --- | --- |
| N=C(N)NCCC[C@@H](NC(=O)[C@H](Cc1ccccc1)NC(=O)[C@H](CO)NC(=O)[C@H](Cc1ccccc1)NC(=O)CNC(=O)CN)C(=O)N[C@@H](Cc1ccccc1)C(N)=O | inactive | inactive |  |
| N=C(N)NCCC[C@H](NC(=O)[C@@H](Cc1ccccc1)NC(=O)[C@H](CO)NC(=O)[C@H](Cc1ccccc1)NC(=O)CNC(=O)CN)C(=O)N[C@@H](Cc1ccccc1)C(N)=O | inactive | inactive |  |
| N=C(N)NCCC[C@H](NC(=O)[C@H](Cc1ccccc1)NC(=O)[C@H](CO)NC(=O)[C@@H](Cc1ccccc1)NC(=O)CNC(=O)CN)C(=O)N[C@@H](Cc1ccccc1)C(N)=O | inactive | inactive |  |
| N=C(N)NCCC[C@H](NC(=O)[C@H](Cc1ccccc1)NC(=O)[C@H](CO)NC(=O)[C@H](Cc1ccccc1)NC(=O)CNC(=O)CN)C(=O)N[C@H](Cc1ccccc1)C(N)=O | inactive | inactive |  |
| N=C(N)NCCC[C@H](NC(=O)[C@H](Cc1ccccc1)NC(=O)[C@H](CO)NC(=O)[C@@H](N)Cc1ccccc1)C(=O)N[C@@H](Cc1ccccc1)C(N)=O (H-FSFRF-NH2) |  | inactive |  |
| C[C@H](NC(=O)[C@H](CO)NC(=O)[C@H](Cc1ccccc1)NC(=O)CNC(=O)CN)C(=O)N[C@@H](CCCNC(=N)N)C(=O)N[C@@H](Cc1ccccc1)C(N)=O (H-GGFSARF-NH2) | inactive | inactive |  |
| C[C@H](NC(=O)[C@H](Cc1ccccc1)NC(=O)[C@H](CO)NC(=O)[C@H](Cc1ccccc1)NC(=O)CNC(=O)CN)C(=O)N[C@@H](Cc1ccccc1)C(N)=O (H-GGFSFAF-NH2) | inactive | inactive |  |
| N=C(N)NCCC[C@H](NC(=O)[C@H](Cc1ccccc1)NC(=O)[C@H](CO)NC(=O)[C@H](Cc1ccccc1)NC(=O)CNC(=O)CN)C(=O)NCc1ccccc1 (H-GGFSFR-NHBn) | inactive | inactive |  |
| C[C@H](NC(=O)[C@H](CCCNC(=N)N)NC(=O)[C@H](Cc1ccccc1)NC(=O)[C@H](CO)NC(=O)[C@H](Cc1ccccc1)NC(=O)CNC(=O)CN)C(N)=O (H-GGFSFRA-NH2) | inactive | inactive |  |
| N=C(N)NCCC[C@H](NC(=O)[C@H](Cc1ccccc1)NC(=O)[C@H](CO)NC(=O)[C@H](Cc1ccccc1)NC(=O)CNC(=O)CN)C(=O)N[C@@H](Cc1ccccc1)C(=O)N(Cc1ccccc1)Cc1ccccc1 (H-GGFSFRF-NBn2) |  | inactive |  |
| N=C(N)NCCC[C@H](NC(=O)[C@H](Cc1ccccc1)NC(=O)[C@H](CO)NC(=O)[C@H](Cc1ccccc1)NC(=O)CNC(=O)CN)C(=O)N[C@@H](Cc1ccccc1)C(=O)NCc1ccccc1 (H-GGFSFRF-NHBn) | inactive | inactive |  |
| CC(C)C[C@H](NC(=O)[C@H](CCC(=O)O)NC(=O)[C@H](CCC(=O)O)NC(=O)[C@H](C)NC(=O)[C@@H](N)CC(C)C)C(=O)N[C@@H](CC(N)=O)C(=O)NCC(=O)N[C@@H](Cc1ccc(O)cc1)C(=O)N[C@@H](CO)C(N)=O (H-LAEELNGYS-NH2) | inactive | inactive |  |
| CC(C)C[C@H](NC(=O)[C@@H]1CCCN1)C(=O)NCC(=O)N[C@@H](CC(N)=O)C(=O)N[C@@H](CC(C)C)C(=O)N[C@@H](C)C(=O)N[C@@H](CCC(=O)O)C(=O)N[C@@H](CCC(=O)O)C(=O)N[C@@H](CC(C)C)C(=O)N[C@@H](CC(N)=O)C(=O)NCC(=O)N[C@@H](Cc1ccc(O)cc1)C(=O)N[C@@H](CO)C(=O)N[C@@H](CCCNC(=N)N)C(N)=O (H-PLGNLAEELNGYSR-NH2) | inactive | inactive |  |
| CC(C)C[C@H](NC(=O)[C@H](CC(N)=O)NC(=O)CNC(=O)[C@H](CC(C)C)NC(=O)[C@@H]1CCCN1C(=O)CNC(=O)[C@H](CO)NC(=O)[C@@H](N)[C@@H](C)O)C(=O)N[C@@H](C)C(=O)N[C@@H](CCC(=O)O)C(=O)N[C@@H](CCC(=O)O)C(=O)N[C@@H](CC(C)C)C(=O)N[C@@H](CC(N)=O)C(=O)NCC(=O)N[C@@H](Cc1ccc(O)cc1)C(=O)N[C@@H](CO)C(N)=O (H-TSGPLGNLAEELNGYS-NH2) | inactive | inactive |  |
| CC(C)C[C@H](NC(=O)[C@H](CC(N)=O)NC(=O)CNC(=O)[C@H](CC(C)C)NC(=O)[C@@H]1CCCN1C(=O)CNC(=O)[C@H](CO)NC(=O)[C@@H](N)[C@@H](C)O)C(=O)N[C@@H](C)C(=O)N[C@@H](CCC(=O)O)C(=O)N[C@@H](CCC(=O)O)C(=O)N[C@@H](CC(C)C)C(=O)N[C@@H](CC(N)=O)C(=O)NCC(=O)N[C@@H](Cc1ccc(O)cc1)C(=O)N[C@@H](CO)C(=O)N[C@@H](CCCNC(=N)N)C(=O)N[C@@H](CCCCN)C(N)=O (H-TSGPLGNLAEELNGYSRK-NH2) | inactive | inactive |  |
| CN(C)C(=NCC(=O)N[C@@H](Cc1ccccc1)C(=O)N[C@@H](CO)C(=O)N[C@@H](Cc1ccccc1)C(=O)N[C@@H](CCCNC(=N)N)C(=O)N[C@@H](Cc1ccccc1)C(N)=O)N(C)C (X2-FSFRF-NH2) |  |  | 0.455 |
| NC(=O)[C@H](Cc1ccccc1)NC(=O)[C@H](CCCN=C(N)N)NC(=O)[C@H](Cc1ccccc1)NC(=O)[C@H](CO)NC(=O)[C@H](Cc1ccccc1)NC(=O)CNC(=O)CNC(=O)Cc1ccc(F)cc1 ({Phenylacetyl(4-F)}-GGFSFRF-NH2) |  |  | 0.83 |
